{"source": "paper PMC6387599", "about": "(Drug Design, Development and Therapy, 2019)", "key": {"[1]": {"test": "Equilibrium solubility in distilled water", "type": "physicochemical", "conditions": "25°C, 72 hours", "in_short": "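Supernatant sampled at 0, 12, 24, 36, 48, 60 and 72 h and passed through a 0.45-µm filter. Concentration measured by HPLC at 242 nm, 30°C, 1.0 mL/min. Mobile phase was methanol or acetonitrile with phosphate buffer (pH 8.0 or 7.4; 70:30 or 80:20 v/v), depending on compound.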"}, "[2]": {"tested_on": "IL-6 production in LPS-induced A549 cells", "test": "Inhibition of IL-6 production", "type": "cell-based", "conditions": "Homo sapiens, A549, 24 h, read-out: inhibitory rate on IL-6", "in_short": "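A549 cells preincubated 1 h with test compound (10^-11–10^-6 M), then stimulated with LPS-EB (5 µL of 10 µg/mL solution) for 24 h. IL-6 in supernatants measured by ELISA, read at 450 nm. Inhibitory rate of IL-6 production calculated; IC50 from dose–response curves; n=3, mean ± SD.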"}, "xylene-induced ear edema": {"tested_on": "xylene-induced ear edema", "test": "Xylene-induced ear edema test", "type": "in vivo", "conditions": "mice, intraperitoneal, equivalent to 200 μg/kg Bud, 1 hour before xylene", "in_short": "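Male Kunming mice (20–25 g), n=10 per group, dosed intraperitoneally (0.1 mL/10 g body weight) with test compound at a dose equivalent to 200 µg/kg budesonide; vehicle 2% DMSO. After 1 h, 20 µL xylene applied to right ear, left ear untreated. Killed 1 h later; 6-mm ear discs weighed. Edema = right minus left ear weight. Analysed by one-way ANOVA with Fisher's LSD; mean ± SD.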"}}}
{"smiles": "CCCC1O[C@@H]2C[C@H]3[C@@H]4CCC5=CC(=O)C=C[C@]5(C)[C@H]4[C@@H](O)C[C@]3(C)[C@]2(C(=O)CO)O1", "note": "(stereo partly drawn) [Bud, budesonide]", "values": [{"measurement": "equilibrium solubility", "setting": "[1]", "result": 0.0022, "unit": "g/100 g water"}, {"measurement": "inhibition at 0.001 µM", "setting": "[2]", "result": "> 50", "unit": "%"}, {"measurement": "inhibition of ear edema", "setting": "xylene-induced ear edema", "result": 17.19, "unit": "%"}]}
